Laboratory results taken from ChEMBL document CHEMBL4387708, “Enhancement of Benzothiazoles as Pteridine Reductase-1 Inhibitors for the Treatment of Trypanosomatidic Infections” (J Med Chem, 2019).
In brackets after ≈: the same amount, converted by molar mass. Activity calls are given as the source filed them. The calls are words filed in the database; no cut-off is given here.

How the values were obtained:
Trypanosoma brucei [1] = assay: Growth inhibition of Trypanosoma brucei bloodstream forms at 10 uM measured after 72 hrs by resazurin-based fluorescence assay relative to control; assay type: organism-based; conditions: Trypanosoma brucei, read-out: GI
Trypanosoma brucei [2] = assay: Inhibition of PTR1 in Trypanosoma brucei bloodstream forms assessed as potentiation of methotrexate-induced parasitic cell growth inhibition at 10 uM measured after 72 hrs by resazurin-based fluorescence assay (reference value: 19 +/- 6%)
Method in brief: (§1)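 Bloodstream-form T. brucei resazurin assay: 72 h at 37 °C, 5% CO₂, then fluorescence at ex 540/em 620 nm. Benzothiazole was tested at 10 μM alone and with 4 μM methotrexate. The index is the combination's activity divided by the sum of the activities of 10 μM benzothiazole and 4 μM methotrexate given separately.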

Trypanosoma brucei [3] = assay: Inhibition of PTR1 in Trypanosoma brucei bloodstream forms assessed as potentiation of methotrexate-induced parasitic cell growth inhibition by measuring potentiation index at 10 uM measured after 72 hrs by resazurin-based fluorescence assay relative to control (methotrexate); assay type: functional; method in brief: as §1
[4] = biological target: Voltage-gated inwardly rectifying potassium channel KCNH2 (Homo sapiens, UniProt Q12809); assay: Displacement of Tracer Red from human ERG by fluorescence polarization assay
Cytochrome P450 1A2 = biological target: T1, Cytochrome P450 1A2 (Homo sapiens, UniProt P05177); assay: Inhibition of human CYP1A2 expressed in baculovirus infected insect cells using beetle D-luciferin as substrate preincubated for 30 mins followed by NADPH addition and measured after 30 mins by CYP450-Glo assay
T1 sequence (P05177 whole entry): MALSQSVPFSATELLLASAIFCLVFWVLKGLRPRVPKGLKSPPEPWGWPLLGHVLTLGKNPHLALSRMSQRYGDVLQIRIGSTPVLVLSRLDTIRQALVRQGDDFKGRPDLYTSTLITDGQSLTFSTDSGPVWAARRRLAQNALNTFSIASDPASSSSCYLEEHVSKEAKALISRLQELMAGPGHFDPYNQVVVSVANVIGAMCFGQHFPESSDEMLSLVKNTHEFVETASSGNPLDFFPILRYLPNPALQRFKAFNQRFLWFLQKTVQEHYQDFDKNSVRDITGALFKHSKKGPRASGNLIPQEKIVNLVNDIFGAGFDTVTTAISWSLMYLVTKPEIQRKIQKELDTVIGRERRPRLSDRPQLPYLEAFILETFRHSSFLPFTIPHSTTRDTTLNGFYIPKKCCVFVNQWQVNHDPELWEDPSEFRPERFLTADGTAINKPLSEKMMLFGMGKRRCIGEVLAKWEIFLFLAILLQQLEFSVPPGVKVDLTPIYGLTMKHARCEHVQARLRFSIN

Cytochrome P450 2D6 = Cytochrome P450 2D6 (Homo sapiens, UniProt P10635); assay: Inhibition of human CYP2D6 expressed in baculovirus infected insect cells using beetle D-luciferin as substrate preincubated for 30 mins followed by NADPH addition and measured after 30 mins by CYP450-Glo assay
Cytochrome P450 3A4 = Cytochrome P450 3A4 (Homo sapiens, UniProt P08684); assay: Inhibition of human CYP3A4 expressed in baculovirus infected insect cells using beetle D-luciferin as substrate preincubated for 30 mins followed by NADPH addition and measured after 30 mins by CYP450-Glo assay
[5] = Cytotoxicity against human A549 cells after 48 hrs by Celltiter-glo assay; assay type: cell-based
[6] = Cytotoxicity against human THP1 cells after 72 hrs by MTT assay; assay type: cell-based, THP-1; conditions: read-out: NOAEL
hERG = assay: Selectivity index ratio of IC50 for human ERG to EC50 for growth inhibition of Trypanosoma brucei bloodstream forms; assay type: toxicity; conditions: read-out: Ratio IC50/EC50
[7] = Thermodynamic solubility of the compound in pure water after 24 hrs by spectrophotometric method; assay type: physicochemical; conditions: read-out: Therm_solubility
Method in brief: (§2)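 Over-saturated suspensions (theoretical maximum 100 µg/mL) in water, PBS, PBS + 10% DMSO or PBS + 50% DMSO were stirred at 1200 rpm for 24 h at 25 °C. They were filtered at 0.2 µm and diluted 1:1 with ACN. Concentration was quantified by UV using a molar extinction coefficient determined at 340 nm.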

[8] = Thermodynamic solubility of the compound in phosphate buffered saline after 24 hrs by spectrophotometric method; assay type: physicochemical; conditions: read-out: Therm_solubility; method in brief: as §2
[9] = Thermodynamic solubility of the compound in phosphate buffered saline/10%DMSO after 24 hrs by spectrophotometric method; assay type: physicochemical; conditions: read-out: Therm_solubility; method in brief: as §2
CYP1A2 = assay: Selectivity index ratio of IC50 for CYP1A2 (unknown origin) to EC50 for growth inhibition of Trypanosoma brucei bloodstream forms; assay type: toxicity; conditions: read-out: Ratio IC50/EC50
CYP2C9 = assay: Selectivity index ratio of IC50 for CYP2C9 (unknown origin) to EC50 for growth inhibition of Trypanosoma brucei bloodstream forms; assay type: toxicity; conditions: read-out: Ratio IC50/EC50
CYP2C19 = assay: Selectivity index ratio of IC50 for CYP2C19 (unknown origin) to EC50 for growth inhibition of Trypanosoma brucei bloodstream forms; assay type: toxicity; conditions: read-out: Ratio IC50/EC50
CYP2D6 = assay: Selectivity index ratio of IC50 for CYP2D6 (unknown origin) to EC50 for growth inhibition of Trypanosoma brucei bloodstream forms; assay type: toxicity; conditions: read-out: Ratio IC50/EC50
CYP3A4 = assay: Selectivity index ratio of IC50 for CYP3A4 (unknown origin) to EC50 for growth inhibition of Trypanosoma brucei bloodstream forms; assay type: toxicity; conditions: read-out: Ratio IC50/EC50
[10] = Selectivity index ratio of IC50 for mitochondrial toxicity in human 786-O cells to EC50 for growth inhibition of Trypanosoma brucei bloodstream forms; assay type: cell-based; conditions: read-out: Ratio IC50/EC50
[11] = Selectivity index ratio of GI50 for human A549 cells to EC50 for growth inhibition of Trypanosoma brucei bloodstream forms; assay type: toxicity; conditions: read-out: Ratio GI50/EC50
[12] = AUC in BALB/c mouse at 1 mg/kg, iv by LC-MS analysis; assay type: ADME, organism-based; conditions: in vivo
Method in brief: (§3)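 Snapshot PK in healthy BALB/c mice. Free compound given in 8% DMSO at 1 mg/kg IV or 20 mg/kg per os; for the formulated arm it was solubilized with hydroxypropyl-β-cyclodextrin (50%) and given at 20 mg/kg per os. Plasma levels were quantified by LC-MS on a C18 column with triple-quadrupole ESI detection in positive ion mode.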

[13] = AUC in BALB/c mouse at 20 mg/kg, po co-formulated with hydroxypropyl-beta-cyclodextrin by LC-MS analysis; assay type: ADME, organism-based; conditions: in vivo; method in brief: as §3
[14] = Clearance in BALB/c mouse at 20 mg/kg, po co-formulated with hydroxypropyl-beta-cyclodextrin by LC-MS analysis; assay type: ADME, organism-based; conditions: in vivo; method in brief: as §3
[15] = system: Trypanosoma brucei brucei; assay: Antitrypanosomal activity against red-shifted luciferase expressing Trypanosoma brucei brucei GVR35 infected in BALB/c mouse assessed as reduction in parasite infection at 40 mg/kg, po administered twice a day as suspension in hydroxypropyl-beta-cyclodextrin solution by bioluminescence assay; assay type: functional, organism-based
Method in brief: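 T. b. brucei GVR35 (luciferase-expressing) was given IP to BALB/c mice as blood carrying 1 x 10⁵ parasites from a donor mouse at first-peak parasitemia; controls received PBS. Compound was given orally as a suspension in (2-hydroxypropyl)-β-cyclodextrin solution at 40 mg/kg twice daily. […] Parasite load was read by bioluminescence imaging after subcutaneous D-luciferin under isoflurane, as total flux per ROI.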

[16] = Ratio of Cmax BALB/c mouse at 20 mg/kg, po co-formulated with hydroxypropyl-beta-cyclodextrin to EC50 for Trypanosoma brucei bloodstream forms; assay type: ADME, organism-based; conditions: in vivo

Sequence of Cytochrome P450 2D6 (P10635 whole entry): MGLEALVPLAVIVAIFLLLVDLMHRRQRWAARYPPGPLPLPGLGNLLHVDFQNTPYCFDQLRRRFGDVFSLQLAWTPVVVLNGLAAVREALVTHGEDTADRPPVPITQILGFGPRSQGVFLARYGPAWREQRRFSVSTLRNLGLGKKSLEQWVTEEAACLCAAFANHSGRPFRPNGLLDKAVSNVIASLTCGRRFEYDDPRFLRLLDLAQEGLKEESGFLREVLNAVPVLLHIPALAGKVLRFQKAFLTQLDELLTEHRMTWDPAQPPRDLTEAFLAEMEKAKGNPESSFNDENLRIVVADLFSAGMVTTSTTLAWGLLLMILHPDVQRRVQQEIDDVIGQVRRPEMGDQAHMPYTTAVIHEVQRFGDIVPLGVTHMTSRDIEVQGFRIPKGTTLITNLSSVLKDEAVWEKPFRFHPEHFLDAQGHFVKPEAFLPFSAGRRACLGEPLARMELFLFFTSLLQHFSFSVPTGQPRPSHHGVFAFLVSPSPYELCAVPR
Sequence of Voltage-gated inwardly rectifying potassium channel KCNH2 (Q12809 whole entry): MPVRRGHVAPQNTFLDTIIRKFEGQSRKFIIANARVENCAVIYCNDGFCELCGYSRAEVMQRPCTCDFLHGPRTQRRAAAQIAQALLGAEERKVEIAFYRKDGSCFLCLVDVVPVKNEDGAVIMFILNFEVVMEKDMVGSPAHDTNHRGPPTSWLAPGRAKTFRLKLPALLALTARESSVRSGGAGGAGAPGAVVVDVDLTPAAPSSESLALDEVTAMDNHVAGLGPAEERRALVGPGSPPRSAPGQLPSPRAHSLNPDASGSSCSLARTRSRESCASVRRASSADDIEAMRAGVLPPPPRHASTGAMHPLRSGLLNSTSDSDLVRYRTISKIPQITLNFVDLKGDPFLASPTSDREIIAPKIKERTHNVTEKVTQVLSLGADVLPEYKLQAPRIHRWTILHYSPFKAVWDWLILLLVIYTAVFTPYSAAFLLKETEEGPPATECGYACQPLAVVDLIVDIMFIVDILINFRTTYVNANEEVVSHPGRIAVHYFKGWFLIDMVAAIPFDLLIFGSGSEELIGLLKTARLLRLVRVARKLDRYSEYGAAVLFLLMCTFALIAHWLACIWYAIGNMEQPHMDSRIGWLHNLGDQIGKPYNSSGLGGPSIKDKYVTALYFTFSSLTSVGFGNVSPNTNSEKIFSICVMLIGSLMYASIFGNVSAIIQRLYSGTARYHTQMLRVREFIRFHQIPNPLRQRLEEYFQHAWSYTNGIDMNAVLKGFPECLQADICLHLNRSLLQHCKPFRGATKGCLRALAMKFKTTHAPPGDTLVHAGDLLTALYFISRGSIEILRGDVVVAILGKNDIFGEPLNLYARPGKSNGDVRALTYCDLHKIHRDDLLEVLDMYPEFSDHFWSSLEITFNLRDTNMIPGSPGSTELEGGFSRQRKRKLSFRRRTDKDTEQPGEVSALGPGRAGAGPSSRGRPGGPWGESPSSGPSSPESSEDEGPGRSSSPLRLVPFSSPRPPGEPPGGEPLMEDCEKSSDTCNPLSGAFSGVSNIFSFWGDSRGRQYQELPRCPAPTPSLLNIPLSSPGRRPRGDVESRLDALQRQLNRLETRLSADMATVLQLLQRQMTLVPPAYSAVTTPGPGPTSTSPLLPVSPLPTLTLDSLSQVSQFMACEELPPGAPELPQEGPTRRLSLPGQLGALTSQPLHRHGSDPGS
Sequence of Cytochrome P450 3A4 (P08684 whole entry): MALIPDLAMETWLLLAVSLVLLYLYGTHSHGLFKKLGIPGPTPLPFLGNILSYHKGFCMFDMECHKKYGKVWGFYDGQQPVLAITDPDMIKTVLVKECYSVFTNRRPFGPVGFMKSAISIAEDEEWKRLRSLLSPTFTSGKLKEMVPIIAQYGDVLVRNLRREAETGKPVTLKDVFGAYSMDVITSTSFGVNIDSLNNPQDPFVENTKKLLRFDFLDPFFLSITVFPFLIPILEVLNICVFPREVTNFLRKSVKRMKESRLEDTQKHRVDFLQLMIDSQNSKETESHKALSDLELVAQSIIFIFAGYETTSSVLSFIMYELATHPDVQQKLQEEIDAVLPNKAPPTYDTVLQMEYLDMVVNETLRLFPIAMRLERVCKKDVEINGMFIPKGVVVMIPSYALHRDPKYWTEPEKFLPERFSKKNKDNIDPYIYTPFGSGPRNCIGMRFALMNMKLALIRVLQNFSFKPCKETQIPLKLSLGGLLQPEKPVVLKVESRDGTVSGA

## Nc1nc2ccc(C(=O)NCc3ccccc3)cc2s1
Trypanosoma brucei [1]
  inhibition at 10 µM: > 60%
Trypanosoma brucei [2]
  growth inhibition (GI): 30%
Trypanosoma brucei [3]
  Ratio: 1.6
[4]
  IC50: > 25 µM
Cytochrome P450 1A2
  IC50: > 25 µM
Cytochrome P450 2D6
  IC50: 10 to 25 µM
Cytochrome P450 3A4
  IC50: > 25 µM
[5]
  GI50 at 48 h: > 25 µM
[6]
  MNTC at 72 h: > 25 µM
hERG
  selectivity ratio: > 10
[7]
  solubility thermodynamic at 24 h: 13.1 µg/mL (≈ 46.3 µM)
[8]
  solubility thermodynamic at 24 h: 10.9 µg/mL (≈ 38.6 µM)
[9]
  solubility thermodynamic at 24 h: > 100 µg/mL
CYP1A2
  selectivity ratio: > 10
CYP2C9
  selectivity ratio: > 10
CYP2C19
  selectivity ratio: > 10
CYP2D6
  selectivity ratio: > 10
CYP3A4
  selectivity ratio: > 10
[10]
  selectivity ratio: > 10
[11]
  selectivity ratio: > 10
[12]
  AUC: 1057 ng·h/mL
[13]
  AUC: 7930 ng·h/mL
[14]
  CL/F: 41 mL/min/kg
[15]
  Activity: inactive
[16]
  Ratio: 1.9
